Measurements: ChEMBL document CHEMBL1125720, “Long-acting dihydropyridine calcium antagonists. 6. Structure-activity relationships around 4-(2,3-dichlorophenyl)-3-(ethoxycarbonyl)-2-[(2-hydroxyethoxy)methyl]-5 -(methoxycarbonyl)-6-methyl-1,4-dihydropyridine” (J Med Chem, 1991)

Columns and labels:
Cavia porcellus = species: Cavia porcellus; assay: Evaluated for the negative ionotropy logarithm of the molar concentration required to depress contraction in the Langendorff-perfused guinea pig heart by 25%; format: functional
Procedure, shortened: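 Negative inotropy measured in vitro in a Langendorff-perfused guinea pig heart. Read-out is the molar concentration that depresses contraction by 25%, reported as pIC25.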

Rattus norvegicus = species: Rattus norvegicus; assay: Evaluated for the negative logarithm of the molar concentration required to block [Ca2+] induced contraction of K+ depolarized rat aorta by 50%.; format: functional
Procedure, shortened: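 Rat aorta depolarized with potassium, then contracted by adding calcium. Read-out is the molar concentration that inhibits the calcium-induced contraction by 50%, reported as pIC50.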

[1] = Selectivity index calculated as the ratio of Calcium pIC50 to that of negative inotropy IC25; format: functional
[2] = Compound was evaluated for the plasma clearance to investigate its pharmacokinetic profile in dogs after intravenous administration.; format: ADME, organism-based, Canis lupus familiaris; conditions: dog
[3] = Compound was evaluated for the plasma half-life to investigate its pharmacokinetic profile in dogs after intravenous administration.; format: ADME, organism-based, Canis lupus familiaris; conditions: dog
[4] = Compound was evaluated for the volume of distribution to investigate its pharmacokinetic profile in dogs after intravenous administration.; format: ADME, organism-based, Canis lupus familiaris; conditions: dog, in vivo, read-out: Volume of distribution

Compound | pIC25 (Cavia porcellus) | IC50 (Rattus norvegicus) | Selectivity index [1] | clearance [2] | half-life [3] | Vd [4]
CCO/C(O)=C1\C(COCC(C)O)=NC(C)=C(C(=O)OC)C1c1cccc(Cl)c1Cl (configuration not stated) | 7.3 | 15.8 nM | 3 |  |  | 
COC(=O)C1=C(C)NC(C)=C(C(=O)OC)C1c1ccccc1[N+](=O)[O-] [NIFEDIPINE] | 7.5 |  | 8 |  |  | 
CCO/C(O)=C1\C(COCCOC)=NC(C)=C(C(=O)OC)C1c1cccc(Cl)c1Cl (configuration not stated) | 6 | 31.6 nM | 30 |  |  | 
CCO/C(O)=C1\C(COCC(C)(O)Cc2ccccn2)=NC(C)=C(C(=O)OC)C1c1cccc(Cl)c1Cl (configuration not stated) | 7.5 | 63.1 nM | 2 |  |  | 
CCO/C(O)=C1\C(COCC(C)(O)CSc2ncccn2)=NC(C)=C(C(=O)OC)C1c1cccc(Cl)c1Cl (configuration not stated) | 7.4 | 25.1 nM | 1.6 |  |  | 
CCO/C(O)=C1\C(COCCO)=NC(C)=C(C(=O)OC)C1c1cccc(Cl)c1Cl (configuration not stated) | 7.4 | 3.98 nM | 10 | 9.6 mL/min/kg | 7.3 h | 6 L/kg
CCO/C(O)=C1\C(COCC(C)(C)O)=NC(C)=C(C(=O)OC)C1c1cccc(Cl)c1Cl (configuration not stated) | 7.2 | 6.31 nM | 10 |  |  | 
CCO/C(O)=C1\C(COCC(C)(O)CN)=NC(C)=C(C(=O)OC)C1c1cccc(Cl)c1Cl (configuration not stated) | 6.5 | 158 nM | 2 |  |  | 
CCO/C(O)=C1\C(COCC(C)(O)Cn2ccnc2)=NC(C)=C(C(=O)OC)C1c1cccc(Cl)c1Cl (configuration not stated) | 7.2 | 39.8 nM | 1.6 |  |  | 
CCO/C(O)=C1\C(COCC(C)(O)Cn2cncn2)=NC(C)=C(C(=O)OC)C1c1cccc(Cl)c1Cl (configuration not stated) | 7.2 | 20 nM | 3 |  |  | 
CCO/C(O)=C1\C(COCC(C)(O)CNc2ncccn2)=NC(C)=C(C(=O)OC)C1c1cccc(Cl)c1Cl (configuration not stated) | 7.1 | 39.8 nM | 2 |  |  | 
CCO/C(O)=C1\C(COCC(O)CO)=NC(C)=C(C(=O)OC)C1c1cccc(Cl)c1Cl (configuration not stated) | 6.9 | 15.8 nM | 8 |  |  | 
CCO/C(O)=C1\C(COCC(C)(O)c2ccco2)=NC(C)=C(C(=O)OC)C1c1cccc(Cl)c1Cl (configuration not stated) | 6.6 | 15.8 nM | 16 |  |  | 
CCO/C(O)=C1\C(COCC(C)(O)CO)=NC(C)=C(C(=O)OC)C1c1cccc(Cl)c1Cl (configuration not stated) | 7 | 25.1 nM | 4 |  |  | 
CCCOCC1=C(C(=O)OCC)C(c2cccc(Cl)c2Cl)/C(=C(\O)OC)C(C)=N1 (configuration not stated) | 6.2 | 31.6 nM | 20 |  |  | 
